High-throughput results from PubChem.
Only some compounds are listed: those with a hit (about 2.3% of all), similar ones and a draw of the others.
HIF activator – HIF pathway transcriptional activation | U2OS HRE-luciferase reporter, luminescence; normalized: DMSO 0%, desferrioxamine 100% | activation, % at 7.5 µM (by protocol) | 0.32% of 300,000 active;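 active = mean activation of at least 10% of the iron chelator positive control signal, with at least half of replicates also reaching 10%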
Beta cell apopt – blocks beta cell apoptosis | INS-1E cytokine-induced death, ATP luminescence, 48 h; percent of positive-control rescue, neutral wells zero | protection from apoptosis, % (test concentration not listed) | 0.8% of 300,000 active;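 active = Every replicate reaches about 75%, or at least half do and their mean reaches it too, limit read from the data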;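 also: 0% = cytokine-treated negative control wells and 100% = positive control rescue; higher means more ATP so stronger rescue from cytokine killing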
KLF5 inh – inhibitors of KLF5 expression. DLD-1 KLF5 promoter-luciferase reporter, luminescence. inhibition, % at 5 µM. 0.23% of 290,000 active. AID 1700;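 active = inhibition above a per-plate limit of that plate's mean compound inhibition plus 3 SD, cut at about 60% in these data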;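 also: 0% = DMSO wells and 100% = LY294002 at 200 µM; higher means less KLF5 promoter-driven luciferase light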
Bfl-1 A1 inh – inhibitors of the anti-apoptotic protein A1, read as caspase activation; MEF A1-2A-BIM cells, Caspase-Glo 3/7 luminescence, 3 h; percent of clofoctol response, vehicle zero; caspase activation, % (concentration not given with the values); 0.066% of 330,000 active;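 active = over half of replicate activation scores above 10%, or exactly half above 10 with the replicate mean above 10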
T cruzi inh – T. cruzi replication inhibition | T. cruzi beta-gal in NIH3T3, luminescence, 90 h | inhibition, % (concentration not given with the values) | 1.4% of 300,000 active | AID 1885;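 active = mean inhibition across valid replicates above about 55%, limit read from the data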;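 also: signal also drops with host cell toxicity which is not excluded here; 0% = plate median of DMSO wells and 100% = zero luminescence signal; higher percent means less beta-gal luminescence so fewer parasites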
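Assay system: NIH/3T3 fibroblasts plus reporter T. cruzi. Amount: NIH/3T3 cells, 5,000 per well. Buffer or medium: DMEM, 2% fetal bovine serum. Doses: compound pinned at 50 nL/well, DMSO. Schedule: ≥90 h infection period, 3 h prior cell attachment. Signal: luminescent β-galactosidase signal after 60 min lysis. Read-out: parasite load inhibition, %.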
The depositor's hits bear a star.

How did COc1cccc(C(=O)Nc2ccc(-c3nc4ccccc4o3)c(O)c2)c1 do in these assays?
HIF activator: 0.4; Beta cell apopt: 9.8; KLF5 inh: 5.7; Bfl-1 A1 inh: 0.1; T cruzi inh: 18.7

What do the screens show for `Cc1cc(C)n(-c2nc(Nc3ccccc3C)nc(-n3nc(C)cc3C)n2)n1`?
HIF activator: -0.4; KLF5 inh: -3.4; Bfl-1 A1 inh: 4.3; T cruzi inh: 69.9*

How did CCN(C(=O)CCN1C(=O)/C(=C/c2ccccc2)SC1=S)C1CCS(=O)(=O)C1 (centres undefined) do in these assays?
HIF activator: -0.1; Beta cell apopt: -37.5; KLF5 inh: 5.0; Bfl-1 A1 inh: 0.1; T cruzi inh: -8.2

How did Clc1c(CSc2nc3ccccc3o2)nc2ccccn12 do in these assays?
HIF activator: -0.9; Beta cell apopt: -0.3; KLF5 inh: -129.8; Bfl-1 A1 inh: -4.6; T cruzi inh: -9.5

What do the screens show for `Cn1c(C(=O)OC(C(=O)NC2CCCCC2)c2ccncc2)cc2sccc21` (centres undefined)?
HIF activator: -0.2; Beta cell apopt: 4.6; KLF5 inh: -16.5; Bfl-1 A1 inh: -0.1; T cruzi inh: 57.6*

What do the screens show for `CCC(C)Nc1nc(-c2ccccn2)nc2ccccc12` (centres undefined)?
HIF activator: -0.5; Beta cell apopt: 90.3*; KLF5 inh: -7.0; Bfl-1 A1 inh: 2.1; T cruzi inh: 64.4*

What do the screens show for `COc1ccc(-c2cn(Cc3ccc(C(=O)c4ccccc4)cc3)nn2)cc1`?
HIF activator: 2.9; Beta cell apopt: 106.2*; KLF5 inh: -147.2; Bfl-1 A1 inh: -5.1; T cruzi inh: -12.5

How did COc1cc(NC(=O)COC(=O)CNC(=O)C2CCCCC2)cc(OC)c1 do in these assays?
Beta cell apopt: 1.2; Bfl-1 A1 inh: -0.5

How did Clc1ccc(SCCOCCN2CCc3ccccc3C2)cc1 do in these assays?
HIF activator: 0.0; Beta cell apopt: -2.9; KLF5 inh: -7.2; Bfl-1 A1 inh: 0.1; T cruzi inh: 66.4*

What do the screens show for `CC(C)(C)n1nnnc1C(c1cccnc1)N1CCN(c2ccccn2)CC1` (centres undefined)?
HIF activator: -1.4; Beta cell apopt: 1.6; KLF5 inh: -29.7; Bfl-1 A1 inh: 0.2; T cruzi inh: 49.2

How did CCOC(=O)c1cnc(-n2nc(C)cc2C)nc1NNc1nc(-c2ccccc2)cc(-c2ccccc2)n1 do in these assays?
HIF activator: 18.4*; Beta cell apopt: 118.0*; KLF5 inh: 2.1; Bfl-1 A1 inh: 0.5; T cruzi inh: 48.1

What do the screens show for `COc1cccc(N2CCN(S(=O)(=O)c3ccc4c(c3)NC(=O)C(C)C(=O)N4)CC2)c1` (centres undefined)?
HIF activator: -0.4; Beta cell apopt: 0.9; KLF5 inh: -6.8; Bfl-1 A1 inh: -0.3; T cruzi inh: 7.4

Results for CC(Sc1nncn1C)C(=O)Nc1ccc(N2CCCCC2)cc1 (centres undefined) ?
Beta cell apopt: 0.1; Bfl-1 A1 inh: -0.4

How did Fc1ccc(NC(=S)N2CCn3cccc3C2c2cccnc2)cc1 (centres undefined) do in these assays?
HIF activator: -0.1; Beta cell apopt: -15.5; KLF5 inh: -6.3; Bfl-1 A1 inh: 0.0; T cruzi inh: 71.1*

What do the screens show for `O=C(CCCn1cnc([N+](=O)[O-])n1)Nc1cccc(Cl)c1Cl`?
HIF activator: 0.2; Beta cell apopt: -6.1; KLF5 inh: -24.7; Bfl-1 A1 inh: -0.2; T cruzi inh: 41.2

How did O=C1N(Cc2cccc(Cl)c2)C[C@@H]2C[C@@H](c3c[nH]c4ccccc34)N3CCC[C@@]123 do in these assays?
HIF activator: -0.4; Beta cell apopt: -5.8; KLF5 inh: -23.0; Bfl-1 A1 inh: -1.5; T cruzi inh: 58.1*

How did C=CCNCCOCCOc1ccc(C)cc1Br do in these assays?
HIF activator: 0.0; Beta cell apopt: -3.8; KLF5 inh: -54.7; Bfl-1 A1 inh: -0.7; T cruzi inh: 56.1*

Results for CCCCN(CC)CCNC(=O)c1nn(-c2ccc(OC)cc2)c(=O)c2c1c1ccccc1n2C ?
HIF activator: -0.1; Beta cell apopt: -1.5; KLF5 inh: 0.4; Bfl-1 A1 inh: -1.1; T cruzi inh: 57.4*

How did CC(C)n1cnc2c(NCc3ccccc3)cc(N[C@H](C)CO)cc21 do in these assays?
Beta cell apopt: 114.2*; Bfl-1 A1 inh: -0.5

How did CC1(C)c2cc(O)ccc2OC1N1CCOCC1 (centres undefined) do in these assays?
HIF activator: 3.1; Beta cell apopt: -13.8; KLF5 inh: -16.5; Bfl-1 A1 inh: 9.5*; T cruzi inh: -12.5

Results for COc1ccc(CC(=O)Nc2cccc(-c3nnc(-c4cccc(C)c4)o3)c2)cc1OC ?
HIF activator: 1.4; Beta cell apopt: 106.0*; KLF5 inh: -11.7; Bfl-1 A1 inh: -0.9; T cruzi inh: 26.4

What do the screens show for `CN(C)CCCNC(=O)CCc1ncc(C(F)(F)F)cc1Cl`?
HIF activator: -0.4; Beta cell apopt: -3.4; KLF5 inh: 0.1; Bfl-1 A1 inh: 0.0; T cruzi inh: -6.4

Results for COC(=O)c1cccc(NC(=O)c2cccnc2)c1 ?
HIF activator: 0.1; Beta cell apopt: -2.4; KLF5 inh: -17.6; Bfl-1 A1 inh: 0.2; T cruzi inh: -7.2

What do the screens show for `Cc1c(C=Nc2ccc(S(=O)(=O)CCO)cc2)c(O)[nH]c(=O)c1C#N`?
HIF activator: -0.5; Beta cell apopt: -2.2; Bfl-1 A1 inh: 0.2; T cruzi inh: 2.1

What do the screens show for `O=C(c1ccco1)N1N=C(c2ccco2)CC1c1ccc(Cl)cc1Cl` (centres undefined)?
Beta cell apopt: 1.6; Bfl-1 A1 inh: 0.5

How did Cc1ccc(OCCCCNC2CCCCC2)c(C)c1 do in these assays?
HIF activator: -0.2; Beta cell apopt: 4.0; KLF5 inh: 1.6; Bfl-1 A1 inh: 0.2; T cruzi inh: 54.7*

Results for CC(=O)c1cccc(NS(=O)(=O)c2ccc(N/C=C\C(=O)c3ccc(C)cc3)cc2)c1 ?
HIF activator: 0.0; Beta cell apopt: 45.4; KLF5 inh: 5.5; Bfl-1 A1 inh: -0.5; T cruzi inh: -1.2

Results for CC1CCc2c(sc3nc(C(C)(C)C)nc(N4CCN(C(=O)CCl)CC4)c23)C1 (centres undefined) ?
HIF activator: 0.2; Beta cell apopt: 97.6*; KLF5 inh: -36.1; Bfl-1 A1 inh: inconclusive; T cruzi inh: 42.5

Results for Cc1cc(SCC(=O)N/N=C/c2ccc(O)cc2O)c(C)cc1Br ?
HIF activator: 39.0*; Beta cell apopt: 55.3; KLF5 inh: 37.7; Bfl-1 A1 inh: 0.1; T cruzi inh: 62.0*

Results for c1ccc(-[n+]2nc(Nc3cccc4ccccc34)sc2-c2c3ccccc3cc3ccccc23)cc1 ?
Beta cell apopt: 116.7*; Bfl-1 A1 inh: 0.4

What do the screens show for `Cc1cc(NC(=O)CCCn2cnc([N+](=O)[O-])n2)no1`?
HIF activator: -0.2; Beta cell apopt: 0.6; KLF5 inh: 0.5; Bfl-1 A1 inh: -0.3; T cruzi inh: 57.9*

Results for O=C(Cn1cnc2cc([N+](=O)[O-])ccc2c1=O)Nc1ccc(Br)cc1 ?
HIF activator: 0.3; Beta cell apopt: 2.4; KLF5 inh: 6.6; Bfl-1 A1 inh: 0.2; T cruzi inh: 67.9*

How did COC(=O)c1cnc(N2CCCN(S(=O)(=O)c3ccccc3)CC2)nc1C(F)(F)F do in these assays?
HIF activator: -1.2; Beta cell apopt: 3.9; KLF5 inh: -15.1; Bfl-1 A1 inh: -0.5; T cruzi inh: 7.3

What do the screens show for `CCc1cc2c(=O)[nH]c(-c3ccccn3)nc2s1`?
HIF activator: 10.9*; Beta cell apopt: 66.4; KLF5 inh: -105.4; Bfl-1 A1 inh: -0.5; T cruzi inh: 59.6*
